Results taken from ChEMBL document CHEMBL5230170, “Pyridine based dual binding site aromatase (CYP19A1) inhibitors” (RSC Med Chem, 2023).
Active and inactive are the calls of the source. The calls are words filed in the database; no cut-off is given here.

What was measured:
[1] = system: MDA-MB-231; experiment: Cytotoxicity against human MDA-MB-231 cells assessed as reduction in cell growth at 1 uM incubated for 48 hrs by BrdU cell proliferation assay; assay type: functional, cell-based
Summary of the method: (§1)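 48 h exposure to 1 μM, with DMSO vehicle (≤0.01%) and doxorubicin (1 μM) controls, then BrdU added for 2 h at 37 °C before fixation, DNA denaturation and colorimetric immunoassay of BrdU incorporation. Plating was 8 × 10^3 cells/well for MCF-10A and 5 × 10^3 cells/well for MDA-MB-231. Technical replicates were n = 6 for MDA-MB-231 and n = 5 for MCF-7 and MCF-10A; one-way ANOVA with Tukey's test.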

[2] = system: MCF7; experiment: Cytotoxicity against human MCF7 cells assessed as reduction in cell growth at 1 uM incubated for 48 hrs by BrdU cell proliferation assay; assay type: functional, cell-based; summary of the method: as §1
[3] = system: MCF-10A; experiment: Cytotoxicity against human MCF-10A cells assessed as reduction in cell growth at 1 uM incubated for 48 hrs by BrdU cell proliferation assay; assay type: toxicity, cell-based; summary of the method: as §1
[4] = species on record: Homo sapiens; experiment: Selectivity index, ratio of IC50 for inhibition of CYP2D6 in human liver microsomes to IC50 for inhibition of CYP19A1 in human JEG-3 cells; assay type: cell-based
Summary of the method: (§2)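 The CYP isoform IC50 was measured in human liver microsomes with an isoform-specific probe substrate. […] Tritiated water was charcoal-cleared and counted, then normalised to BCA protein, in triplicate. The index is the ratio of the isoform IC50 to the CYP19A1 IC50.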

[5] = species on record: Homo sapiens; experiment: Selectivity index, ratio of IC50 for inhibition of CYP1A2 in human liver microsomes to IC50 for inhibition of CYP19A1 in human JEG-3 cells; assay type: cell-based; summary of the method: as §2

Structure (SMILES) | Activity [1] | Activity [2] | Activity [3] | Ratio IC50 [4] | Ratio IC50 [5]
CCC#CCOc1ccc2cc(C(O)(c3ccc(Br)cc3)c3cccnc3)oc2c1 (centres undefined) | inactive | inactive | Not Active |  | 
CCC#CCOc1ccc2cc(C(O)(c3ccc(Cl)cc3)c3cccnc3)oc2c1 (centres undefined) | inactive | inactive | Not Active |  | 
COc1ccc2cc(C(O)(c3ccc(Cl)cc3)c3cccnc3)oc2c1 (centres undefined) | inactive | inactive | Non-Toxic |  | 
COc1cccc2c1C(=O)c1c(O)c3c(c(O)c1C2=O)C[C@@](O)(C(=O)CO)C[C@@H]3O[C@H]1C[C@H](N)[C@H](O)[C@H](C)O1 [DOXORUBICIN] | inactive | inactive | Not Active |  | 
COc1ccc2cc(C(O)(c3cccnc3)c3ccc(Cl)cc3Cl)oc2c1 (centres undefined) | inactive | inactive | Non-Toxic |  | 
COc1ccc2cc(C(O)(c3ccc(Br)cc3)c3cccnc3)oc2c1 (centres undefined) | inactive | inactive | Non-Toxic |  | 
CC#CCOc1ccc2cc(C(O)(c3ccc(Br)cc3)c3cccnc3)oc2c1 (centres undefined) | inactive | inactive | Non-Toxic | 30100 | 30100
COc1ccc2cc(C(O)(c3ccc(F)cc3)c3cccnc3)oc2c1 (centres undefined) | inactive | inactive | Non-Toxic |  | 
CC#CCOc1ccc2cc(C(O)(c3ccc(Cl)cc3)c3cccnc3)oc2c1 (centres undefined) | inactive | inactive | Non-Toxic |  | 
